PABP FP inh – PABP poly(A) RNA binding inhibitors, primary screen, biochemical, fluorescence polarization, uHTS | Polyadenylate-binding protein 1 (Homo sapiens), P11940 | inhibition, % at 35 µM | AID 2014, 2009 | 290,000 compounds, 1% hits;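 further: calls also rest on retests at 20 µM and on dose response follow-up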
Target sequence (P11940 whole entry, looked up): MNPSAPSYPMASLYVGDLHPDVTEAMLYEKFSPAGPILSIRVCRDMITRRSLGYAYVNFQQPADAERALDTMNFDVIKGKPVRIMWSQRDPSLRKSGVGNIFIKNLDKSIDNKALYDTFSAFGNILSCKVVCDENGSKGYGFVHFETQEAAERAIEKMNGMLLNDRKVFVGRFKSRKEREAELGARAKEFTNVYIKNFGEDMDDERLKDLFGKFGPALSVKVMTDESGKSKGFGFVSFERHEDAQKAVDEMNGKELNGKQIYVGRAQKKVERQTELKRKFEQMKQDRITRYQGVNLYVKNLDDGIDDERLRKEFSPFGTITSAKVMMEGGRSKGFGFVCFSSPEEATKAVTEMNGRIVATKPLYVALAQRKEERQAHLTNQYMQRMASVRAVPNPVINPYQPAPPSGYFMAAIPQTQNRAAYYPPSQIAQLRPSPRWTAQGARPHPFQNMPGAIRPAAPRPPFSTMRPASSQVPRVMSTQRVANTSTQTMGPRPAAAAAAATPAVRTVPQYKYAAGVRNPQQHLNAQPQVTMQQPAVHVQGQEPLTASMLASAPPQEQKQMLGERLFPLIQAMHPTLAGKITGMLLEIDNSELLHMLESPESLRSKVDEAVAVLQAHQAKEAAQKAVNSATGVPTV
FID counter – compounds displacing fluorescent DNA intercalator, primary screen, artefact control for HCV NS3 helicase inhibitor project, biochemical, FID fluorescence; DNA fluorescent intercalator displacement; inhibition, % at 7.9 µM; 290,000 compounds, 0.17% hits; in the data active means inhibition above about 37%;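 further: 0% = vehicle and 100% = reference compound; higher means more ethidium bromide displaced from hairpin DNA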
MLLE-PAM2 inh – inhibitors of PABP1 MLLE–PAM2 peptide binding, primary screen, biochemical, fluorescence polarization, FITC-PAM2, GST-MLLE; Polyadenylate-binding protein 1 (Homo sapiens), P11940; inhibition, % at 20 µM; 360,000 compounds, 0.36% hits; AID 588489, 2011; in the data active means inhibition above about 35%, passing the limit was not always enough;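 further: plate controls were DMSO wells with GST-MLLE for no effect and wells lacking GST-MLLE protein for full effect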
HCV NS3 hel inh – inhibitors of HCV NS3 helicase, primary screen, biochemical, Cy5 molecular beacon fluorescence. Hepatitis C virus NS3 helicase. NS3 helicase DNA unwinding. inhibition, % at 10.9 µM. 290,000 compounds, 0.56% hits;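 active means inhibition above the mean of all tested compounds plus 3 SD, set per campaign, cut at about 35% in these data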;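 further: 0% = DMSO wells and 100% = thioflavine S control wells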
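Test system: hepatitis C virus NS3 helicase domain fragment enzyme. Also added: annealed dual-labelled DNA beacon duplex, ATP-started. Timing: 60 min unwinding reaction at 25 °C after ATP addition. Technique: Cy5 fluorescence. Measure: % inhibition of unwinding.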
HCV core dimer – inhibitors of HCV core protein dimerization, primary screen, biochemical, TR-FRET, high-throughput | inhibition, % at 5 µM | 300,000 compounds, 0.33% hits | AID 1899, 2009 | TR-FRET GST/Flag-core106 dimerization, 1536-well;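 active means inhibition above the mean of all tested compounds plus 3 SD, set per screening campaign, cut at about 45% in these data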
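test system = GST/Flag-tagged HCV core106 proteins | probe or stimulus = Eu donor and XL665 acceptor anti-tag antibodies | times = compound-protein-antibody incubation 4 h at 22.5 °C | signal = TR-FRET, excitation 340 nm, emission 617 and 671 nm | measure = percent inhibition of core106 dimerization signal | controls = wells lacking GST-core106 and wells with excess unlabelled core106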
eIF4H FP inh – human eIF4H binding inhibitors, primary screen, translation initiation inhibitor project, biochemical, uHTS, fluorescence polarization; Eukaryotic translation initiation factor 4H (Homo sapiens), Q15056; eIF4H fluorescence polarization binding assay; inhibition, % at 35 µM; 290,000 compounds, 0.94% hits; AID 2012, 2009;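 further: calls also rest on retests at 20 µM and on dose response follow-up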
Active calls of the source: *; ? = inconclusive; / = not tested or not shown; + = active, no number. Sampled rows, rich in hits. Any-hit rate of the full collection: about 2%. Unless noted, how the calls were made is not given here.

SMILES	PABP FP inh	FID counter	MLLE-PAM2 inh	HCV NS3 hel inh	HCV core dimer	eIF4H FP inh
CCOC(=O)c1c(NC(=O)CSc2nnnn2-c2ccc(OC)cc2)sc(C)c1C	0	-2	43*	8	7	1
COc1ccc(S(=O)(=O)N2CCC3CC2c2c(-c4ccc(C(F)(F)F)cc4)cccc23)cc1 (centres undefined)	/	/	5	/	/	/
O=C(/C=C/c1ccco1)c1ccc(NC(=O)C23CC4CC(CC(C4)C2)C3)cc1	+	-10	-12	35	5	?
Cc1cc(C(=O)N2CCCC(N3CCN(c4ccccc4C)CC3)C2)no1 (centres undefined)	/	/	7	/	/	/
OCCNCCSc1nc(C2CCCCC2)n(-c2ccccc2Cl)n1	50	13	1	-12	1	4.8*
Cc1ccc(F)c(S(=O)(=O)NC(=O)C2(C)CCN2C(=O)CC2CCCCC2)c1 (centres undefined)	/	/	6	/	/	/
Cc1c(O)cc2c(c1O)C(=O)CC(c1ccc(O)cc1)O2 (centres undefined)	45*	-8	-4	8	44	95*
COc1ccc(CNC(=O)c2cc3c(=O)n4ccccc4nc3n(Cc3ccco3)c2=N)cc1	/	-8	/	2	/	/
Cc1ccccc1-n1c(SC/C(O)=C(\C#N)c2nc3ccccc3[nH]2)nnc1-c1ccncc1	32	-26	-41	9	20	31
CC1=CC(C)(C)[N+](C)(C)c2ccccc21	62*	1	-98	7	-1	-8
Cc1ccc(C(O)c2ncc(-c3ccccc3)[nH]2)c(C)c1 (centres undefined)	/	/	-11	/	/	/
COC(=O)[C@@]1(Cc2ccc(OC)cc2)[C@@H]2[C@@H](CC(=O)[C@H]2CC(=O)C(=O)N(C)C)CN1C(=O)c1ccccc1	8	-38	-2	10	3	28
O=C(COc1ccccc1)Nc1nnc(S(=O)(=O)N2CCCCC2)s1	-2	-23	-16	7	-9	-7
CCCCC1=CC2=C(c3ccco3)C(=O)C(C)(OC(=O)c3ccc(OC)cc3)C(=O)C2=CN1C1CC1 (centres undefined)	?	/	26	/	40	?
Cc1ccc(-c2nc3ccccc3o2)cc1NC(=S)NC(=O)/C=C/c1ccco1	8	-2	-1	9	56*	-4
COc1cccc(C2Nc3c(F)cc(Br)cc3C3C=CCC32)c1OC (centres undefined)	0	-1	9	4	-15	-11
CC(C)CC(=O)N1CC=CC[C@@H](c2ccc(Cl)cc2)N(Cc2ccc(Cl)cc2)C(=O)[C@@H]1Cc1ccccc1	/	/	-4	/	/	/
O=C(CCCN1C(=O)/C(=C\c2ccco2)SC1=S)Nc1ccc2ccccc2c1	1.4*	-5	-11	21	46*	78*
CCN(CC)CCCNc1cc(C)c(C#N)c2nc3ccccc3n12	/	/	1	/	/	/
Cc1cccnc1C1=NOC(Cc2ccccc2)C(=O)N1Cc1ccccc1F (centres undefined)	/	/	0	/	/	/
OCC(O)CNC(=S)NC1CCCCC1 (centres undefined)	-4	3	42*	-8	-3	4
C[N+]1(CC(=O)OCCCc2ccccc2)CCCCC1	77*	8	-127	-1	3	1
Cc1ccc(/C=N/NC(=O)c2cc(-c3ccncc3)nc3ccccc23)o1	0	-26	3	6	/	10
CCCNC(=O)c1cc(C2CCCCN2C(=O)c2cc(C(C)(C)C)nn2C)on1 (centres undefined)	/	/	8	/	/	/
O=C(NC(=S)N1CCN(C(c2ccccc2)c2ccccc2)CC1)c1ccc(S(=O)(=O)N2CCOCC2)cc1	-1	2	9	0	41	5
SMILES	PABP FP inh	FID counter	MLLE-PAM2 inh	HCV NS3 hel inh	HCV core dimer	eIF4H FP inh
CCCCOc1ccc(N2C(=O)C(C)CNC2=S)cc1 (centres undefined)	/	/	52*	/	/	/
O=S(=O)(c1ccc(F)cc1)N1CN(Cc2ccco2)c2nc3ccccc3nc21	122*	-3	-2	15	13	122*
COc1ccccc1N1CCN(/N=C\c2ccccc2)CC1	2	-15	13	13	-8	-5
O=C(/C=C/c1ccco1)NC(=S)Nc1cccc(-c2nc3ccccc3o2)c1	1	0	-5	31	56*	5
CCCCc1c(CCC)c(=N)c2ccccc2n1C	58*	2	-107	-3	0	2
O=C(CCc1ccccc1)NC(=S)Nc1ccc(S(=O)(=O)N2CCOCC2)cc1	6	-2	44*	-6	7	-5
Cn1ncc2nnn(-c3ccccc3)c(=O)c21	8	-1	-8	6	-6	3
CC(C)c1ccc(-c2c(C#N)c(N)nc(SCC(=O)N3CCCCC3)c2C#N)cc1	0	1	22	3	47*	5
CCOC(=O)C1(CCOc2ccccc2)CCN(CC(O)CO)CC1 (centres undefined)	-4	5	-8	14	-5	-7
COC(=O)c1c(NC(=O)c2ccc(C)o2)sc2c1CCCCC2	7	-6	37*	10	/	10
CCc1cc2cc(C(=O)Nc3ccc(C)cc3)sc2s1	-1	-1	6	15	52*	5
N=C1/C(=C\c2ccc(-c3cccc(C(=O)O)c3)o2)C(=O)N=C2SC=C(c3ccccc3)N12	60*	-9	-79	18	25	58*
COc1ccc(C(c2c(C)[nH]n(C(N)=S)c2=O)C(C#N)C#N)cc1 (centres undefined)	3	-1	18	8	7	-8
O=C(Nc1ccccc1N1CCCC1)c1cc2ccccc2o1	17	-6	41*	-5	1	9
CC1CC(C)CN(C(=O)CCc2ccccc2)C1 (centres undefined)	97	-5	1	-1	-1	+
Cc1ccc(N2NC(=O)/C(=C/c3ccc(-c4ccc(Cl)c(C(=O)O)c4)o3)C2=O)cc1C	13	-10	-11	20	-43	1
CN(C)/C=C1\N=C(c2cccs2)OC1=O	-8	1	7	1	-4	-1
Cc1n[nH]c(=S)n(NC(=O)CC(=O)Nn2c(=S)[nH]nc(C)c2=O)c1=O	5	-5	29	6	1	22
O=C(CN1CCOCC1)NN=C1CCCCCCCCCCC1	57*	0	4	-1	-3	+
Cc1[nH]c(-c2ccc(F)cc2)cc1C(=O)N1CCN(c2ccccc2)CC1	12	-40	-6	-14	/	4
Cc1[nH]c(=O)sc1C(=O)NCc1ccc([N+](=O)[O-])cc1	/	/	-7	/	/	/
CCN1CCN(C(=O)C2CCN(c3nnc(C)c4c(C)n(-c5ccc(C)cc5)nc34)CC2)CC1	5	43*	-6	-8	-2	-5
CC1(C)Cc2c(C#N)c(NCc3ccco3)nc(-c3ccco3)c2CO1	104	-16	24	20	52*	102
O=C(NCCNC(=O)c1ccc(-c2cc(Cl)ccc2Cl)o1)c1cnccn1	/	/	-7	/	/	/

Screening results from PubChem BioAssay.
